Results on 25 molecules are retold here after ChEMBL document CHEMBL4699419, “Antileishmanial assessment of isoxazole derivatives against L. donovani” (RSC Med Chem, 2020).

The subject of the first assay is Leishmania donovani. The assay can be described thus: Antileishmanial activity against late log phase promastigote stage of Leishmania donovani MHOM/IN/80/Dd8 harboring luciferase reporter gene incubated for 72 hrs by Steady-Glo luminescence assay. In kind it is functional, organism-based.
Conditions: not given; call rule not given here
In a few lines:
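Luciferase-transfected promastigotes kept at 25 ± 1 °C in medium 199 + 10% heat-inactivated FCS + G418 (20 μg ml–1). Late-log cells (5 × 10^5 per well) grown 72 h with graded compound concentrations from DMSO, DMSO dilution controls. Aliquot mixed 1:1 with Steady-Glo, luminescence (RLU) read; % inhibition vs control. IC50 by Probit regression, three independent experiments.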
As to `COC(=O)c1c(NCc2ccc(F)cc2)noc1-c1ccc([N+](=O)[O-])cc1`, the IC50 result is reported as “Not Active”.

For `O=C(c1c([N+](=O)[O-])noc1-c1ccc(Cl)cc1)N1CCOCC1`, the IC50 entry was “Not Active”.

On to `CCN(CC)CCNc1noc(-c2ccc(Cl)cc2Cl)c1C(=O)OC`, for which the IC50 entry was “Not Active”.

Turning to `O=C(NCc1ccc(F)cc1)c1c([N+](=O)[O-])noc1-c1ccc([N+](=O)[O-])cc1`, the IC50 result was “Not Active”.

On to `COC(=O)c1c(NCc2cccc(OC)c2)noc1-c1ccc([N+](=O)[O-])cc1`, for which the IC50 entry is recorded as “Not Active”.

For the molecule `COC(=O)c1c(NCc2ccc(OC)c(OC)c2)noc1-c1ccc([N+](=O)[O-])cc1`, the IC50 entry is reported as “Not Active”.

On to `COC(=O)c1c(NCc2ccc(OC)cc2)noc1-c1ccc([N+](=O)[O-])cc1`, for which the IC50 result was “Not Active”.

For the molecule `COC(=O)c1c(NCc2ccc(OC)cc2)noc1-c1cc2c(cc1[N+](=O)[O-])OCO2`, the IC50 result is “Not Active”.

For the molecule `O=C(NCc1cccc(Br)c1)c1c([N+](=O)[O-])noc1-c1ccc([N+](=O)[O-])cc1`, the IC50 result is on record as “Not Active”.

The same assay, now with this note: Leishmania donovani, MHOM/IN/80/Dd8, 72 h; read-out: IC50.
Take `COC(=O)c1c([N+](=O)[O-])noc1-c1ccc(Cl)c(Cl)c1`: the IC50 was 1.11 µM.

As to `COC(=O)c1c([N+](=O)[O-])noc1-c1ccc(Cl)cc1`, the IC50 was 1.79 µM.

`COC(=O)c1c([N+](=O)[O-])noc1-c1ccc(C(F)(F)F)cc1`: the IC50 amounted to 0.66 µM.

As to `COC(=O)c1c(NCc2ccc(C(C)(C)C)cc2)noc1-c1ccc(Cl)cc1Cl`, the IC50 was over 50 µM.

Take `O=C(O)c1c([N+](=O)[O-])noc1-c1ccc([N+](=O)[O-])cc1`: the IC50 was determined as 19 µM.

Turning to `COC(=O)c1c(NCCCNc2ccnc3cc(Cl)ccc23)noc1-c1ccccc1F`, the IC50 was determined as 16.8 µM.

As to `COC(=O)c1c(NCCCNc2ccnc3cc(Cl)ccc23)noc1-c1ccccc1[N+](=O)[O-]`, the IC50 was 1.98 µM.

For the molecule `COC(=O)c1c([N+](=O)[O-])noc1-c1cccc([N+](=O)[O-])c1`, the IC50 worked out at 2.49 µM.

On to `COC(=O)c1c([N+](=O)[O-])noc1-c1ccccc1`, for which the IC50 is 2.17 µM.

On to `COC(=O)c1c(NCc2ccccc2)noc1-c1cc2c(cc1[N+](=O)[O-])OCO2`, for which the IC50 was over 50 µM.

`COC(=O)c1c([N+](=O)[O-])noc1-c1ccc(F)cc1`: the IC50 is 2.1 µM.

On to `COc1ccc(CNC(=O)c2c([N+](=O)[O-])noc2-c2ccc([N+](=O)[O-])cc2)cc1OC`, for which the IC50 worked out at 1.3 µM.

Regarding `O=C(NCc1ccccc1)c1c([N+](=O)[O-])noc1-c1ccc(Cl)cc1Cl`, the half-inhibitory concentration (IC50) stood at 1.32 µM.

For the molecule `COC(=O)c1c([N+](=O)[O-])noc1-c1cccc(-c2cccs2)c1`, the IC50 came out at 38.4 µM.

Turning to `COC(=O)c1c([N+](=O)[O-])noc1-c1ccc([N+](=O)[O-])cc1`, the IC50 is 0.67 µM.

On to `COC(=O)c1c([N+](=O)[O-])noc1-c1ccccc1[N+](=O)[O-]`, for which the IC50 turned out to be 4.01 µM.

A further assay has as its system Leishmania donovani. The assay can be described thus: Antileishmanial activity against Leishmania donovani MHOM/IN/80/Dd8 promastigotes harboring luciferase reporter gene infected in mouse J774 cells assessed as inhibition of amastigote growth incubated for 72 hrs by Steady-Glo luminescence assay.
Conditions: not given
The assay is classed as functional, organism-based. The essentials: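 J774A.1 mouse macrophages (2 × 10^5 per well, RPMI-1640 + 10% FCS, 37 °C CO2) infected after 24 h with stationary-phase luciferase-transgenic promastigotes at 1:10 macrophage:parasite; compounds in complete medium for 72 h at 37 °C. Medium swapped for PBS, Steady-Glo added, luminescence read; % inhibition vs untreated control RLU. IC50 by Probit log dose/response regression, three independent experiments.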
`COC(=O)c1c([N+](=O)[O-])noc1-c1ccc(Cl)c(Cl)c1`: the IC50 entry is “Not Active”.

Consider `COC(=O)c1c([N+](=O)[O-])noc1-c1ccc(Cl)cc1`, for which the IC50 entry was “Not Active”.

On to `COC(=O)c1c([N+](=O)[O-])noc1-c1ccc(C(F)(F)F)cc1`, for which the IC50 entry is reported as “Not Active”.

In the case of `O=C(O)c1c([N+](=O)[O-])noc1-c1ccc([N+](=O)[O-])cc1`, the IC50 entry is “Not Active”.

Turning to `COC(=O)c1c(NCCCNc2ccnc3cc(Cl)ccc23)noc1-c1ccccc1F`, the IC50 result was “Not Active”.

On to `COC(=O)c1c(NCCCNc2ccnc3cc(Cl)ccc23)noc1-c1ccccc1[N+](=O)[O-]`, for which the IC50 entry is given as “Not Active”.

As to `COC(=O)c1c(NCc2ccc(F)cc2)noc1-c1ccc([N+](=O)[O-])cc1`, the IC50 result is recorded as “Not Active”.

Regarding `COC(=O)c1c([N+](=O)[O-])noc1-c1cccc([N+](=O)[O-])c1`, the IC50 entry is on record as “Not Active”.

Consider `COC(=O)c1c([N+](=O)[O-])noc1-c1ccccc1`, for which the IC50 entry is “Not Active”.

As to `COC(=O)c1c(NCc2ccccc2)noc1-c1cc2c(cc1[N+](=O)[O-])OCO2`, the IC50 result is “Not Active”.

In the case of `O=C(c1c([N+](=O)[O-])noc1-c1ccc(Cl)cc1)N1CCOCC1`, the half-inhibitory concentration (IC50) entry is reported as “Not Active”.

Turning to `CCN(CC)CCNc1noc(-c2ccc(Cl)cc2Cl)c1C(=O)OC`, the IC50 result is on record as “Not Active”.

Regarding `O=C(NCc1ccc(F)cc1)c1c([N+](=O)[O-])noc1-c1ccc([N+](=O)[O-])cc1`, the IC50 result is recorded as “Not Active”.

As to `COC(=O)c1c([N+](=O)[O-])noc1-c1ccc(F)cc1`, the IC50 entry was “Not Active”.

For `COC(=O)c1c(NCc2cccc(OC)c2)noc1-c1ccc([N+](=O)[O-])cc1`, the IC50 result is on record as “Not Active”.

With `COC(=O)c1c(NCc2ccc(OC)c(OC)c2)noc1-c1ccc([N+](=O)[O-])cc1`, the IC50 entry is given as “Not Active”.

Consider `COc1ccc(CNC(=O)c2c([N+](=O)[O-])noc2-c2ccc([N+](=O)[O-])cc2)cc1OC`, for which the IC50 entry is reported as “Nd(Toxic)”.

As for `O=C(NCc1ccccc1)c1c([N+](=O)[O-])noc1-c1ccc(Cl)cc1Cl`, the IC50 entry is recorded as “Nd(Toxic)”.

For `COC(=O)c1c([N+](=O)[O-])noc1-c1cccc(-c2cccs2)c1`, the IC50 entry is “Not Active”.

As for `COC(=O)c1c(NCc2ccc(OC)cc2)noc1-c1ccc([N+](=O)[O-])cc1`, the IC50 result is recorded as “Not Active”.

As to `COC(=O)c1c(NCc2ccc(OC)cc2)noc1-c1cc2c(cc1[N+](=O)[O-])OCO2`, the IC50 entry is reported as “Not Active”.

In the case of `O=C(NCc1cccc(Br)c1)c1c([N+](=O)[O-])noc1-c1ccc([N+](=O)[O-])cc1`, the IC50 result is recorded as “Not Active”.

For the molecule `COC(=O)c1c([N+](=O)[O-])noc1-c1ccc([N+](=O)[O-])cc1`, the IC50 entry is reported as “Not Active”.

On to `COC(=O)c1c([N+](=O)[O-])noc1-c1ccccc1[N+](=O)[O-]`, for which the IC50 result is “Not Active”.

Still in this assay, the particulars now being: Leishmania donovani, MHOM/IN/80/Dd8, J774, 72 h; read-out: IC50.
For the molecule `COC(=O)c1c(NCc2ccc(C(C)(C)C)cc2)noc1-c1ccc(Cl)cc1Cl`, the IC50 is over 50 µM.
